Test [1] has as its system Staphylococcus aureus. Put plainly: Antibacterial activity against vancomycin intermediate Staphylococcus aureus after overnight incubation. It is filed as functional. In a few lines:
(§1)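 Strains were grown in Luria Broth. Overnight stationary-phase cultures were diluted 1:1000 into fresh medium with twofold compound dilutions, highest typically 128 µg/ml, in 96-well plates. Incubated overnight at 37 °C. MIC recorded as the […].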

Test [2] relates to Enterococcus faecium. The test can be described thus: Antibacterial activity against vancomycin-resistant Enterococcus faecium 449 after overnight incubation. Conditions: Enterococcus faecium, 449; read-out: MIC.
Test [3] deals with Enterococcus faecium. The test can be described thus: Antibacterial activity against vancomycin-resistant Enterococcus faecium 820 after overnight incubation. The conditions noted are these: Enterococcus faecium, 820; read-out: MIC.
Test [4] has as its system Enterococcus faecium. The test can be described thus: Antibacterial activity against vancomycin-resistant Enterococcus faecium 987 after overnight incubation. The conditions noted are these: Enterococcus faecium, 987; read-out: MIC.
Test [5] has as its system Staphylococcus aureus. The test can be described thus: Antibacterial activity against Staphylococcus aureus 6538P after overnight incubation. Type of test: functional. The conditions noted are these: Staphylococcus aureus, 6538P; read-out: MIC. In a few lines: as §1
Test [6] deals with Enterococcus faecium. Put plainly: Antibacterial activity against vancomycin-resistant Enterococcus faecium 243 after overnight incubation. The conditions noted are these: Enterococcus faecium, 243; read-out: MIC.
For test [7], the system named is Staphylococcus epidermidis. The test can be described thus: Antibacterial activity against Staphylococcus epidermidis ATCC 700562 after overnight incubation. Type of test: functional.
In test [8] the test system is Staphylococcus epidermidis. Put plainly: Antibacterial activity against Staphylococcus epidermidis ATCC 700562 after 24 hrs. It is filed as functional. The conditions noted are these: ATCC 700562, 24 h. In a few lines:
(§2)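 Micro-broth dilution in cation-adjusted Mueller Hinton II broth, inoculum 1 × 10^6 CFU per mL, added to triplicate wells of twofold serially diluted compound. Incubated 24 h at 37 °C. MIC taken as the lowest dilution giving complete growth inhibition.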

Test [9] concerns Staphylococcus aureus. Put plainly: Antibacterial activity against Staphylococcus aureus 6538P after 24 hrs. It is filed as functional. The gist of the method:
as §2

For test [10], the system named is Enterococcus faecium. The test can be described thus: Antibacterial activity against vancomycin-resistant Enterococcus faecium 987 after 24 hrs. The conditions noted are these: Enterococcus faecium, 987, 24 h.
Test [11] has as its system Enterococcus faecium. The test can be described thus: Antibacterial activity against vancomycin-resistant clinical isolate Enterococcus faecium after 24 hrs. Type of test: functional.
Test [12] deals with Staphylococcus aureus. Put plainly: Antibacterial activity against vancomycin intermediate Staphylococcus aureus after 24 hrs. Type of test: functional. In a few lines:
(§3)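 Broth microdilution in cation-adjusted Mueller Hinton II broth, inoculum 1 × 10^6 CFU/mL. Inoculum was added 1:1 to twofold serial compound dilutions in triplicate wells. Plates were incubated 24 h at 37 °C. MIC was taken as the lowest dilution giving complete growth inhibition. Strains: wild type ATCC 6538P, Mu50 ATCC 700699, MRSA ATCC 43300.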

Test [13] deals with Enterococcus faecium. The test can be described thus: Antibacterial activity against vancomycin sensitive clinical isolate Enterococcus faecium after 24 hrs. It is filed as functional.
Test [14] concerns Enterococcus faecium. Put plainly: Antibacterial activity against vancomycin-resistant Enterococcus faecium 243 after 24 hrs. Conditions: Enterococcus faecium, 243, 24 h.
The subject of test [15] is Staphylococcus aureus. The test can be described thus: Antibacterial activity against methicillin-resistant Staphylococcus aureus ATCC 43300 after 24 hrs. Conditions: ATCC 43300, 24 h. Type of test: functional. In a few lines:
as §3

Test [16] concerns Enterococcus faecium. Put plainly: Antibacterial activity against vancomycin-resistant Enterococcus faecium 820 after 24 hrs. The conditions noted are these: Enterococcus faecium, 820, 24 h.
For test [17], the system named is Staphylococcus aureus. Put plainly: Antibacterial activity against methicillin sensitive Staphylococcus aureus after 24 hrs. It is filed as functional. In a few lines:
as §3

The subject of test [18] is Enterococcus faecium. Put plainly: Antibacterial activity against vancomycin-resistant Enterococcus faecium 449 after 24 hrs. Conditions: Enterococcus faecium, 449, 24 h.

≈ marks a conversion by molar mass, not a printed value.

One may read the MIC as the smallest concentration in the dilution series that meets the test's criterion for growth inhibition.

Regarding `CC(C)CCOc1ccc2ccccc2c1-c1c(OCC(=O)N[C@H](CCCCN)C(=O)N[C@H](CCCNC(=N)N)C(=O)N[C@@H](CC(C)C)c2ncc(Cc3ccccc3)o2)ccc2ccccc12.Cl.Cl`, in the test on Staphylococcus aureus [1] (read-out: MIC), the MIC was determined as 4 µg/mL.

For `CN[C@H](CC(C)C)C(=O)N[C@H]1C(=O)N[C@@H](CC(N)=O)C(=O)N[C@H]2C(=O)N[C@H]3C(=O)N[C@H](C(=O)N[C@H](C(=O)O)c4cc(O)cc(O)c4-c4cc3ccc4O)[C@H](O)c3ccc(c(Cl)c3)Oc3cc2cc(c3O[C@@H]2O[C@H](CO)[C@@H](O)[C@H](O)[C@H]2O[C@H]2C[C@](C)(N)[C@H](O)[C@H](C)O2)Oc2ccc(cc2Cl)[C@H]1O` [VANCOMYCIN], the MIC in the test on Enterococcus faecium [2] was greater than 25 µg/mL; in the test on Staphylococcus aureus [1], 6 µg/mL (≈ 4.14 µM); in the test on Enterococcus faecium [3] it was greater than 25 µg/mL; in the test on Enterococcus faecium [4], 3.13 µg/mL (≈ 2.16 µM); in the test on Staphylococcus aureus [5], 1.56 µg/mL (≈ 1.08 µM); in the test with Enterococcus faecium [6], 1.56 µg/mL (≈ 1.08 µM). In addition, it took 3.13 µg/mL (≈ 2.16 µM) to inhibit growth in test [7] (MIC).

As to `CC(C)CCOc1ccc2ccccc2c1-c1c(OCC(=O)N[C@H](CCCCN)C(=O)N[C@@H](CCCNC(=N)N)C(=O)N[C@H](CC(C)C)C(=O)OCc2ccccc2)ccc2ccccc12.Cl.Cl`, the MIC in [8] turned out to be 3 µg/mL; with Staphylococcus aureus [9] it was 3.9 µg/mL; in the test with Enterococcus faecium [10], 15.6 µg/mL; against Enterococcus faecium [11], 2 µg/mL; against Staphylococcus aureus [12], 6 µg/mL; in the test with Enterococcus faecium [13] it was 16 µg/mL. Besides, the MIC was found to be 15.6 µg/mL in the test with Enterococcus faecium [14]; 6 µg/mL in the test on Staphylococcus aureus [15]; 7.8 µg/mL in the test on Enterococcus faecium [16]; 6 µg/mL with Staphylococcus aureus [17]; 15.6 µg/mL against Enterococcus faecium [18].

Turning to `C=CCOc1ccc2ccccc2c1-c1c(OCC(=O)NCC(=O)NCC(=O)N[C@@H](CC=C)C(=O)OCc2ccccc2)ccc2ccccc12`, the MIC with Enterococcus faecium [2] amounted to 31.3 µg/mL (≈ 45.6 µM); in the test with Enterococcus faecium [3], 15.6 µg/mL (≈ 22.7 µM); in the test on Enterococcus faecium [4] it was 31.3 µg/mL (≈ 45.6 µM); in the test with Staphylococcus aureus [5] it was 3.9 µg/mL (≈ 5.69 µM); in the test with Enterococcus faecium [6], 62.5 µg/mL (≈ 91.1 µM); in [7], 3.9 µg/mL (≈ 5.69 µM).

With `CC(C)CCOC(=O)[C@H](CC(C)C)NC(=O)[C@@H](CCCNC(=N)N)NC(=O)[C@@H](CCCCN)NC(=O)COc1ccc2ccccc2c1-c1c(OCCC(C)C)ccc2ccccc12.Cl.Cl`, the MIC in the test on Staphylococcus aureus [1] (read-out: MIC) was determined as 4 µg/mL.

Turning to `CNC(=N)NCCC[C@@H](NC(=O)[C@@H](CCCCN)NC(=O)COc1ccc2ccccc2c1-c1c(OCCC(C)C)ccc2ccccc12)C(=O)N[C@@H](CC(C)C)C(=O)OCc1ccccc1.Cl.Cl`, the MIC with Enterococcus faecium [2] stood at 25 µg/mL; in the test on Enterococcus faecium [3] it was 25 µg/mL; in the test with Enterococcus faecium [4], 25 µg/mL; with Staphylococcus aureus [5], 3.13 µg/mL; with Enterococcus faecium [6], 25 µg/mL; in [7], 3.13 µg/mL.
